Data: publication PMC8777244 (Biochemistry and Biophysics Reports, 2022)
One block for each molecule: values may come before it.

Columns and labels:
Dynamic light scattering = type: physicochemical
Procedure, shortened: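 DLS was run on a DynaPro NanoStar. Samples at 1 mg/mL in 50 mM Tris, pH 7.5, were filtered through 0.45 then 0.1 μm and equilibrated 2 min at 25 °C. Acquisition was 5 s, with minimum peak intensity 1% and correlation cut-offs of 0.5 and 100,000 μs. Ten autocorrelation functions were averaged and fitted to decaying exponentials for the diffusion coefficient. Rh was calculated assuming spheres.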

CaM [1] = assay: CaM interaction by size-exclusion chromatography; type: binding
Procedure, shortened: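 HPLC size-exclusion used a Shodex KW802.5 column at 1.0 mL/min with 280 nm detection. Buffer was Tris, pH 7.5, with 0.2 M NaCl (range 0.2–0.5 M) plus 2 mM Ca²⁺ or 1 mM EDTA. Samples were filtered through 0.45 μm. MBP-DH constructs, alone or mixed with CaM or Dansyl-CaM, were compared with BSA. Collected fractions were assayed for Dansyl fluorescence.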

[2] = Size-exclusion chromatography, oligomeric states; type: physicochemical
Procedure, shortened: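 HPLC gel filtration of amylose-purified MBP-fused NOX5 dehydrogenase domain, run against CaM and BSA references. Column equilibrated in Tris pH 7.5 (50 mM per figure legends, 20 mM per methods) with 0.2 M NaCl (0.2–0.5 M range), plus 2 mM Ca²⁺ or 1 mM EDTA. Runs at 1.0 mL/min with 280 nm detection. 2 M urea added to partially dissociate oligomers. Species assigned by elution time.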

CaM [3] = assay: CaM binding to DHs by isothermal titration calorimetry; conditions: for Heat enthalpy change relative to DH665-719: fold of DH665-719 enthalpy
[4] = Solubility of DH proteins in bacterial expression; type: physicochemical; conditions: E. coli expression
[5] = 1 mg/mL, 50 mM Tris, pH 7.5, 25 °C

Heat enthalpy change relative to DH665-719 (CaM [3]): approximately double
B1: DH584-719: MBP-fused truncated Nox5 dehydrogenase domain residues 584–719 (56 kDa) (protein)
chain: KLHKVDFIWINRDQRSFEWFVSLLTKLEMDQAEEAQYGRFLELHMYMTSALGKNDMKAIGLQMALDLLANKEKKDSITGLQTRTQPGRPDWSKVFQKVAAEKKGKVQVFFCGSPALAKVLKGHCEKFGFRFFQENF
modifications: left off: MBP, N-terminal, kept
Decay of autocorrelation function (Dynamic light scattering; [5]): > 100 μs
Hydrodynamic radius (Rh) (Dynamic light scattering; [5]): 8.3 nm
Poly-distribution (%pd) (Dynamic light scattering; [5]): 42.5%
Estimated average molecular weight (DLS) (Dynamic light scattering; Raleigh sphere assumption, qualitative): ~450 kDa
Effect of CaM on DH oligomer (CaM [1]; CaM binding, Ca^2+): the dimer disappeared
SEC elution time, major peak ([2]; 50 mM Tris, pH 7.5, 0.2 M NaCl): 6.7 min
SEC elution time, very minor peak (monomer) ([2]; 50 mM Tris, pH 7.5, 0.2 M NaCl): ~9.5 min
SEC elution time, monomer, 2 M urea ([2]; 2 M urea, 50 mM Tris, pH 7.5, 0.2 M NaCl, Species 1): 9.52 min
SEC elution time, dimer, 2 M urea ([2]; 2 M urea, 50 mM Tris, pH 7.5, 0.2 M NaCl, Species 2): 8.02 min
SEC elution time, trimer, 2 M urea ([2]; 2 M urea, 50 mM Tris, pH 7.5, 0.2 M NaCl, Species 3 (∼168 kDa)): 7.25 min
SEC elution time, tetramer, 2 M urea ([2]; 2 M urea, 50 mM Tris, pH 7.5, 0.2 M NaCl, Species 4 (∼224 kDa)): 6.71 min
Dominant oligomer, high ionic strength ([2]; >0.25 M NaCl): favors trimer formation
Effect of DTT and Ca^2+ on HPLC profile ([2]; reducing agent DTT and Ca^2+ ions): did not affect its HPLC profile

Stoichiometry nCaM/DH, ITC at high DH concentration (CaM [3]; CaM into 20–50 μM DH, Ca^2+, low value attributed to DH degradation): lower than 1
Heat enthalpy change relative to DH665-719 (CaM [3]): approximately double
B2: DH605-719: MBP-fused truncated Nox5 dehydrogenase domain residues 605–719, contains REFBD and CMBD sequences (protein)
chain: SLLTKLEMDQAEEAQYGRFLELHMYMTSALGKNDMKAIGLQMALDLLANKEKKDSITGLQTRTQPGRPDWSKVFQKVAAEKKGKVQVFFCGSPALAKVLKGHCEKFGFRFFQENF
modifications: left off: MBP, N-terminal, kept

Stoichiometry, ITC CaM/DH (CaM [3]; CaM (titrant) into DH (near 2 μM), 50 mM Tris, pH 7.5, 2 mM Ca^2+, 25 °C, MBP-fused DH): 1.18 ± 0.05
Heat enthalpy change relative to DH665-719 (CaM [3]): approximately double
B3: DH528-719: MBP-fused truncated Nox5 dehydrogenase domain residues 528–719 (∼62 kDa) (protein)
chain: PTRRIFASEHAVLIGAGIGITPFASILQSIMYRHQKRKHTCPSCQHSWIEGVQDNMKLHKVDFIWINRDQRSFEWFVSLLTKLEMDQAEEAQYGRFLELHMYMTSALGKNDMKAIGLQMALDLLANKEKKDSITGLQTRTQPGRPDWSKVFQKVAAEKKGKVQVFFCGSPALAKVLKGHCEKFGFRFFQENF
modifications: left off: MBP, N-terminal, kept
Solubility [4]: most soluble
Share of D-CaM in DH fractions (CaM [1]; equal amounts of D-CaM and DH528-719, Ca^2+): approximately half
